Measurements: ChEMBL document CHEMBL1127845, “Synthesis and antitumor activity of novel 6-alkyl-6-demethylmitomycins” (J Med Chem, 1994)

Assays:
HeLa = assay: In vitro anticellular activity against HeLa S3 cells; type: functional, cell-based; conditions: Homo sapiens
Procedure, shortened: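 HeLa S3 cells seeded in 96-well plates on day 0, then exposed to compound for 1 h on day 1. Anticellular activity determined by a previously described method.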

CCRF S-180 [1] = assay: Treated versus control value of tumor volume was measured in ddY mice; type: functional, Mus musculus
Procedure, shortened: (§1)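 Sarcoma 180 cells implanted subcutaneously in the axillary region of ddY mice on day 0. Compounds given intravenously on day 1. Tumor volume determined by a previously described method and expressed as treated/control. ED50 is the dose giving 50% inhibition of tumor growth, taken from the dose–response curve. Optimal dose also recorded.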

CCRF S-180 [2] = assay: Effective dose that gave 50 percent inhibition of sarcoma 180 tumor growth in ddY mice; type: functional; conditions: Mus musculus; procedure, shortened: as §1
CCRF S-180 [3] = assay: Optimal dose against sarcoma 180 tumor in ddY mice; type: functional, Mus musculus; procedure, shortened: as §1

COC1=C(CC(C)C)C(=O)C2=C(C1=O)[C@@H](COC(N)=O)[C@@]1(OC)[C@H]3N[C@H]3CN21
IC50 (HeLa): 200 nM

CCCCCC1=C(N)C(=O)C2=C(C1=O)N1C[C@@H]3N[C@@H]3[C@]1(OC)[C@@H]2COC(N)=O
IC50 (HeLa): > 10000 nM

CO[C@@]12[C@H](COC(N)=O)C3=C(C(=O)C(CC[N+](=O)[O-])=C(N)C3=O)N1C[C@@H]1N[C@@H]12
T/C (CCRF S-180 [1]): 0.44
IC50 (HeLa): 1500 nM
ED50 (CCRF S-180 [2]): 8 mg/kg
OD (CCRF S-180 [3]): 15 mg/kg

CCCCCC1=C(OC)C(=O)C2=C(C1=O)N1C[C@H]3[C@H](N3C)[C@]1(O)[C@H]2COC(N)=O (stereo partly specified)
T/C (CCRF S-180 [1]): 0.79
IC50 (HeLa): 3100 nM
OD (CCRF S-180 [3]): 20 mg/kg

CCC1=C(N)C(=O)C2=C(C1=O)N1C[C@H]3[C@H](N3C)[C@]1(OC)[C@@H]2COC(N)=O (stereo partly specified)
T/C (CCRF S-180 [1]): 1.02
OD (CCRF S-180 [3]): 46 mg/kg

CO[C@@]12[C@H](COC(N)=O)C3=C(C(=O)C(CC(C)C)=C(N)C3=O)N1C[C@@H]1N[C@@H]12
T/C (CCRF S-180 [1]): 0.78
IC50 (HeLa): > 10000 nM
OD (CCRF S-180 [3]): 46 mg/kg

CCCCCCCCCCCC1=C(N)C(=O)C2=C(C1=O)N1C[C@@H]3N[C@@H]3[C@]1(OC)[C@@H]2COC(N)=O
IC50 (HeLa): > 10000 nM

CCC1=C(OC)C(=O)C2=C(C1=O)N1C[C@H]3[C@H](N3C)[C@]1(O)[C@H]2COC(N)=O (stereo partly specified)
T/C (CCRF S-180 [1]): 0.39
IC50 (HeLa): 300 nM
ED50 (CCRF S-180 [2]): 14 mg/kg
OD (CCRF S-180 [3]): 30 mg/kg

C=CCC1=C(N)C(=O)C2=C(C1=O)N1C[C@@H]3N[C@@H]3[C@]1(OC)[C@@H]2COC(N)=O
IC50 (HeLa): 10000 nM

COC1=C(Cc2ccccc2)C(=O)C2=C(C1=O)[C@@H](COC(N)=O)[C@@]1(OC)[C@H]3N[C@H]3CN21
T/C (CCRF S-180 [1]): 0.43
IC50 (HeLa): 63 nM
ED50 (CCRF S-180 [2]): 23 mg/kg
OD (CCRF S-180 [3]): 30 mg/kg

CCCCCCCCCCCCCCCCCCCC1=C(N)C(=O)C2=C(C1=O)N1C[C@@H]3N[C@@H]3[C@]1(OC)[C@@H]2COC(N)=O
IC50 (HeLa): 9000 nM

CO[C@@]12[C@H](COC(N)=O)C3=C(C(=O)C(Cc4ccccc4)=C(N)C3=O)N1C[C@@H]1N[C@@H]12
IC50 (HeLa): > 10000 nM

CCC1=C(N)C(=O)C2=C(C1=O)N1C[C@H]3[C@H](N3C)[C@]1(O)[C@H]2COC(N)=O (stereo partly specified)
T/C (CCRF S-180 [1]): 0.8
IC50 (HeLa): > 10000 nM
OD (CCRF S-180 [3]): 20 mg/kg

CCC1=C(N)C(=O)C2=C(C1=O)N1C[C@@H]3N[C@@H]3[C@]1(OC)[C@@H]2COC(N)=O.ClC(Cl)Cl
T/C (CCRF S-180 [1]): 0.42
IC50 (HeLa): > 10000 nM
ED50 (CCRF S-180 [2]): 38 mg/kg
OD (CCRF S-180 [3]): 46 mg/kg

COC1=C(Cc2ccccc2)C(=O)C2=C(C1=O)[C@H](COC(N)=O)[C@@]1(O)[C@@H]3[C@H](CN21)N3C (stereo partly specified) [6-BENZYL-6-DEMETHYLMITOMYCIN B]
T/C (CCRF S-180 [1]): 0.41
IC50 (HeLa): 520 nM
ED50 (CCRF S-180 [2]): 37 mg/kg
OD (CCRF S-180 [3]): 46 mg/kg

COC1=C(CC(C)C)C(=O)C2=C(C1=O)[C@H](COC(N)=O)[C@@]1(O)[C@@H]3[C@H](CN21)N3C (stereo partly specified) [6-DEMETHYL-6-(2-METHYLPROPYL)MITOMYCIN B]
T/C (CCRF S-180 [1]): 0.71
IC50 (HeLa): 6100 nM
OD (CCRF S-180 [3]): 20 mg/kg

CCC1=C(OC)C(=O)C2=C(C1=O)N1C[C@@H]3N[C@@H]3[C@]1(OC)[C@@H]2COC(N)=O [6-DEMETHYL-6-ETHYLMITOMYCIN A]
T/C (CCRF S-180 [1]): 0.1
IC50 (HeLa): 17 nM
ED50 (CCRF S-180 [2]): 2.8 mg/kg
OD (CCRF S-180 [3]): 7.4 mg/kg

CCCCCCCCCCCCCCCCCCCC1=C(OC)C(=O)C2=C(C1=O)N1C[C@@H]3N[C@@H]3[C@]1(OC)[C@@H]2COC(N)=O [6-DEMETHYL-6-N-NONADECYLMITOMYCIN A]
T/C (CCRF S-180 [1]): 0.69
IC50 (HeLa): 7300 nM
OD (CCRF S-180 [3]): 46 mg/kg

CCCCCC1=C(OC)C(=O)C2=C(C1=O)N1C[C@@H]3N[C@@H]3[C@]1(OC)[C@@H]2COC(N)=O [6-DEMETHYL-6-N-PENTYLMITOMYCIN A]
T/C (CCRF S-180 [1]): 0.37
IC50 (HeLa): 87 nM
ED50 (CCRF S-180 [2]): 19 mg/kg
OD (CCRF S-180 [3]): 30 mg/kg

CCCCCCCCCCCC1=C(OC)C(=O)C2=C(C1=O)N1C[C@@H]3N[C@@H]3[C@]1(OC)[C@@H]2COC(N)=O [6-DEMETHYL-6-N-UNDECYLMITOMYCIN A]
T/C (CCRF S-180 [1]): 0.8
IC50 (HeLa): 640 nM
OD (CCRF S-180 [3]): 20 mg/kg

COC1=C(C)C(=O)C2=C(C1=O)[C@@H](COC(N)=O)[C@@]1(OC)[C@H]3N[C@H]3CN21 [MITOMYCIN A]
T/C (CCRF S-180 [1]): 0.2
ED50 (CCRF S-180 [2]): 1.3 mg/kg
OD (CCRF S-180 [3]): 1.8 mg/kg

CO[C@@]12[C@H](COC(N)=O)C3=C(C(=O)C(C)=C(N)C3=O)N1C[C@@H]1N[C@@H]12 [MITOMYCIN]
T/C (CCRF S-180 [1]): 0.26
IC50 (HeLa): 590 nM
ED50 (CCRF S-180 [2]): 1.7 mg/kg
OD (CCRF S-180 [3]): 6 mg/kg
